Measurements published in ChEMBL document CHEMBL1156158, “Praziquantel analogs with activity against juvenile Schistosoma mansoni” (Bioorg Med Chem Lett, 2010).
In brackets after ≈: the same amount, converted by molar mass. Activity calls are given as the source filed them. The rule behind the calls is not given here.

Key:
Schistosoma mansoni [1] = experiment: Antischistosomal activity against adult Schistosoma mansoni assessed as motility reduction at 10 ug/ml after 120 hrs; format: functional; design: scale not given: the % may be the effect or the level left
Outline: (§1)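 Adult worms were recovered from infected mice by portal perfusion with warm DMEM containing 2 mM L-glutamine, penicillin/streptomycin, 20 mM Hepes and heparin. Host red cells were removed and the worms moved to DMEM with 10% FCS, glutamine and antibiotics. Compounds were added from 10 mg/mL DMSO stocks. At 120 h, motility disturbances and morphological changes were scored.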

Schistosoma mansoni [2] = experiment: Antischistosomal activity against adult Schistosoma mansoni assessed as morphological changes at 10 ug/ml after 120 hrs; format: functional, organism-based; outline: as §1
Schistosoma mansoni [3] = experiment: Antischistosomal activity in juvenile Schistosoma mansoni infected in mouse assessed as total worm reduction at 400 mg/kg, po after 28 days; format: functional; design: scale not given: the % may be the effect or the level left
Outline: (§2)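 Mice were infected with about 80 cercariae on day 0. A single oral dose was given, dissolved or suspended in 3% ethanol/7% Tween 80 vehicle: groups of three mice on day 21 (juvenile) and groups of five on day 49 (adult). Mice were killed by CO₂ 28 days after treatment and dissected for total and female worm counts versus vehicle controls. Medians were compared by Kruskal–Wallis test.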

Schistosoma mansoni [4] = experiment: Antischistosomal activity in juvenile Schistosoma mansoni infected in mouse assessed as female worm reduction at 400 mg/kg, po after 28 days; format: functional; design: scale not given: the % may be the effect or the level left; outline: as §2
Schistosoma mansoni [5] = experiment: Antischistosomal activity in adult Schistosoma mansoni infected in mouse assessed as total worm reduction at 400 mg/kg, po after 28 days; format: functional; design: scale not given: the % may be the effect or the level left; outline: as §2
Schistosoma mansoni [6] = experiment: Antischistosomal activity in adult Schistosoma mansoni infected in mouse assessed as female worm reduction at 400 mg/kg, po after 28 days; format: functional; design: scale not given: the % may be the effect or the level left; outline: as §2
Liver microsomes = experiment: Metabolic stability in human liver microsomes at 1 uM after 120 mins by LC-MS/MS; format: ADME, Microsome; settings: 2 h
Outline: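 Compound at 1 µM was incubated at 37 °C with 0.5 mg/mL microsomes. Reactions were started with an NADPH-regenerating system and stopped with ice-cold MeOH. Loss of parent compound over 120 min was followed by LC–MS/MS.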

Schistosoma mansoni [7] = experiment: Antischistosomal activity in juvenile Schistosoma mansoni infected in mouse assessed as total worm reduction at 200 mg/kg, po after 28 days; format: functional; design: scale not given: the % may be the effect or the level left
Outline: (§3)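 Mice infected with ca. 80 S. mansoni cercariae on day 0; single oral dose given on day 21 post-infection (juvenile stage) in 3% ethanol/7% Tween 80 vehicle, groups of three mice. Sacrificed by CO₂ 28 days post-treatment and dissected; total and female worm reduction rates versus vehicle controls, Kruskal–Wallis test comparing medians.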

Schistosoma mansoni [8] = experiment: Antischistosomal activity in juvenile Schistosoma mansoni infected in mouse assessed as female worm reduction at 200 mg/kg, po after 28 days; format: functional; design: scale not given: the % may be the effect or the level left; outline: as §3
Schistosoma mansoni [9] = experiment: Antischistosomal activity against adult Schistosoma mansoni; format: functional, organism-based

Row | SMILES | Activity (Schistosoma mansoni [1]) [%] | Activity (Schistosoma mansoni [2]) | Activity (Schistosoma mansoni [3]) [%] | Activity (Schistosoma mansoni [4]) [%] | Activity (Schistosoma mansoni [5]) [%] | Activity (Schistosoma mansoni [6]) [%] | Stability (Liver microsomes) | Activity (Schistosoma mansoni [7]) [%] | Activity (Schistosoma mansoni [8]) [%] | IC50 (Schistosoma mansoni [9]) [µg/mL]
1 | O=C(N1CCC(F)(F)CC1)N1CC(=O)N2CCc3ccccc3C2C1 (stereo not drawn) | 0 | inactive | 38 | 38 | 12 | 0 | Stable |  |  | 
2 | O=C1CN(C(=O)[C@H]2CC[C@]3(CC2)OO[C@]2(O3)C3CC4CC(C3)CC2C4)CCN1 | 0 | inactive |  |  | 1 | 13 |  | 85 | 85 | 
3 | O=C(C1CCC(F)(F)CC1)N1CC(=O)N2CCc3ccccc3C2C1 (stereo not drawn) | 25 | Active | 38 | 44 | 40 | 39 | Stable |  |  | 
4 | O=C(N1CCNCC1)N1CC(=O)N2CCc3ccccc3C2C1 (stereo not drawn) | 0 | inactive | 25 | 23 | 0 | 0 |  |  |  | 
5 | O=C1CCC(C(=O)N2CC(=O)N3CCc4ccccc4C3C2)CC1 (racemic) | 0 | Active | 25 | 41 | 79 | 81 |  |  |  | 
6 | O=C1CN(C(=O)[C@H]2CC[C@]3(CC2)OO[C@]2(O3)C3CC4CC(C3)CC2C4)CC2c3ccccc3CCN12 (stereo partly drawn) | 0 | inactive | 0 | 0 | 0 | 0 |  |  |  | 
7 | O=C(N1CCOCC1)N1CC(=O)N2CCc3ccccc3C2C1 (stereo not drawn) | 0 | inactive | 14 | 22 | 0 | 0 |  |  |  | 
8 | O=C1CN(C(=O)C23CC4CC(CC(C4)C2)C3)CC2c3ccccc3CCN12 (stereo not drawn) | 0 | inactive | 42 | 56 | 0 | 0 |  |  |  | 
9 | O=C(N1CCCCC1)N1CC(=O)N2CCc3ccccc3C2C1 (stereo not drawn) | 38 | Active | 27 | 34 | 1 | 9 |  |  |  | 
10 | O=C(C1CCCCC1)N1CC(=O)N2CCc3ccccc3C2C1 (stereo not drawn) [PRAZIQUANTEL] | 100 | Active | 7 | 18 | 96 | 98 |  |  |  | 0.37 (≈ 1.18 µM)
